As a reminder, the Ki is a dissociation constant, usually derived from enzyme kinetics or from competition with a known ligand.

Results on 3 compounds are retold here after ChEMBL document CHEMBL4145534, “Computer-aided insights into receptor-ligand interaction for novel 5-arylhydantoin derivatives as serotonin 5-HT7 receptor agents with antidepressant activity” (Eur J Med Chem, 2018).

Each structure is given as a SMILES string.

The target of data set [1] is T1, Adrenergic receptor alpha-1 (Rattus norvegicus, UniProt P15823+P23944+P43140).
T1 sequence (P15823 whole entry): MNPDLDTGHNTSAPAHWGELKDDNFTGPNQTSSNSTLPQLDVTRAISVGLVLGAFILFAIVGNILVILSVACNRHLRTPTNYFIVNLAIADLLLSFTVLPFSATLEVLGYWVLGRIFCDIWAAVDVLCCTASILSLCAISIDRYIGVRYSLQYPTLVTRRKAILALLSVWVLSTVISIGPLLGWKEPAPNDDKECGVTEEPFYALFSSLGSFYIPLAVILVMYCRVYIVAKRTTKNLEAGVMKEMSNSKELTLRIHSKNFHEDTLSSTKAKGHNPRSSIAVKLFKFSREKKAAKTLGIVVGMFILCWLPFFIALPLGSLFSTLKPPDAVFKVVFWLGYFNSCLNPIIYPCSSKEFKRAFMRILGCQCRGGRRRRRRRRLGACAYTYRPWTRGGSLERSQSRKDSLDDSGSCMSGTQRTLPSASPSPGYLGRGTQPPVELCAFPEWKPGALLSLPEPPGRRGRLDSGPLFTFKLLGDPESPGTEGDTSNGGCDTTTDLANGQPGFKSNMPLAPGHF
T1 sequence (P23944 whole entry): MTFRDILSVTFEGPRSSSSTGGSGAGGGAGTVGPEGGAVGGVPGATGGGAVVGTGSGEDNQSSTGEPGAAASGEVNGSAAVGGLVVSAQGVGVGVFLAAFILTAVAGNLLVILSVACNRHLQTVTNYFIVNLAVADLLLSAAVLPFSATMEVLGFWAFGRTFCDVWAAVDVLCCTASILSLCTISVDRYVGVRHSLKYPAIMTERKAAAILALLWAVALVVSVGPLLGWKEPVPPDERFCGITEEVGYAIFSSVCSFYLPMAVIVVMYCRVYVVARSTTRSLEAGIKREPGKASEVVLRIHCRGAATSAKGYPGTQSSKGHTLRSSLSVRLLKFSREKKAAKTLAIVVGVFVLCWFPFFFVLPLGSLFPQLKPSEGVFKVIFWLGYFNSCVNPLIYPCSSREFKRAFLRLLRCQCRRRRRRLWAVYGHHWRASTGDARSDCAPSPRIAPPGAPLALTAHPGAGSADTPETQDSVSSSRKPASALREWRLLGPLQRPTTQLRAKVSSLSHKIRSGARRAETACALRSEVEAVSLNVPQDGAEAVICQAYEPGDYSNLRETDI
T1 sequence (P43140 whole entry): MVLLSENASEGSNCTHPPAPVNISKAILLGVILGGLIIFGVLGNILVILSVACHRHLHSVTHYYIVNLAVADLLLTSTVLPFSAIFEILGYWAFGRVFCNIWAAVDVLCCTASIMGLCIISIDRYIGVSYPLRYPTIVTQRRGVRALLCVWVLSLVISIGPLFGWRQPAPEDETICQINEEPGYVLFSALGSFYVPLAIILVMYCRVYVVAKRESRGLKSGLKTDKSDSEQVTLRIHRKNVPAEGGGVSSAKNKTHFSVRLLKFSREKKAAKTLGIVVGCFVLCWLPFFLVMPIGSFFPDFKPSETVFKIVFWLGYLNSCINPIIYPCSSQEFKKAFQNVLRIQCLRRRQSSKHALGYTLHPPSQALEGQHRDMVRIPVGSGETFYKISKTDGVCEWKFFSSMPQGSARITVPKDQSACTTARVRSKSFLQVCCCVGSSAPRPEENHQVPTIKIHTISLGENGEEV
The data set is described as follows: Displacement of [3H]-prazosin from alpha1-adrenergic receptor in rat brain cortex after 30 mins by Microbeta scintillation counting method. (In general: In a radioligand displacement assay an active substance lowers the binding of a labelled ligand.)

Data set [2] concerns the target Beta-1 adrenergic receptor (Rattus norvegicus, UniProt P18090). Briefly: Displacement of [3H]-CGP-12177 from beta1-adrenergic receptor in rat brain cortex after 1 hr by Microbeta scintillation counting method.
Data set [3] relates to Mus musculus. The data set is described as follows: Antidepressant like activity in Swiss albino mouse assessed as immobility time at 5 mg/kg, ip administered 60 mins prior to test and measured last 4 mins of 6 mins test by forced swimming test (reference value: 159.78 to 183.56 secs). Format: functional.
For data set [4], the system named is Mus musculus. The data set is described as follows: Antidepressant like activity in Swiss albino mouse assessed as immobility time at 10 mg/kg, ip administered 60 mins prior to test and measured last 4 mins of 6 mins test by forced swimming test (reference value: 159.78 to 183.56 secs). Format: functional.
For data set [5], the system named is Mus musculus. Briefly: Antidepressant like activity in Swiss albino mouse assessed as immobility time at 20 mg/kg, ip administered 60 mins prior to test and measured last 4 mins of 6 mins test by forced swimming test (reference value: 159.78 to 183.56 secs). The class given is functional.
Data set [6] relates to Mus musculus. Briefly: Anxiolytic-like activity in Swiss albino mouse assessed as number of punished crossings at 10 mg/kg, ip administered 60 mins prior to test and measured post 3 secs of electric shock by four-plate test (reference value: 3.8 to 4 /min). Format: functional.
The subject of data set [7] is Mus musculus. Briefly: Anxiolytic-like activity in Swiss albino mouse assessed as number of punished crossings at 20 mg/kg, ip administered 60 mins prior to test and measured post 3 secs of electric shock by four-plate test (reference value: 3.8 to 4 /min). Format: functional.
For data set [8], the system named is Mus musculus. Briefly: Anxiolytic-like activity in Swiss albino mouse assessed as number of punished crossings at 40 mg/kg, ip administered 60 mins prior to test and measured post 3 secs of electric shock by four-plate test (reference value: 3.8 to 4 /min). The class given is functional.
In data set [9] the test system is Mus musculus. Briefly: Effect on spontaneous locomotor activity in Swiss albino mouse at 20 mg/kg, ip administered 60 mins prior to test and measured for 3 to 6 mins. The class given is ADME, organism-based. The conditions noted are these: in vivo. The gist of the method:
(§1)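 Male Swiss Albino mice given compound or vehicle (1% Tween 80, 10 ml/kg) i.p. 60 min before test. Each mouse placed alone in a cage for 30 min habituation. Ambulation (photobeam channel crossings) then recorded over a 3–6 min session. Means ± SEM.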

For the next data set, the species on record is Homo sapiens. The data set is described as follows: Selectivity ratio of Ki for human D2L receptor expressed in HEK293 cell membranes to Ki for human 5HT7BR expressed in HEK293 cell membranes. The class given is cell-based. The gist of the method: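 Membranes from HEK293 cells stably expressing human 5-HT1A, 5-HT7b or D2L receptors. Buffers all 50 mM Tris HCl with 4 mM MgCl2 and 0.1% ascorbate. 5-HT1A: 0.1 mM EDTA, 10 µM pargyline, 2.5 nM [3H]-8-OH-DPAT, room temperature. 5-HT7b: 10 µM pargyline, 0.8 nM [3H]-5-CT, 37°C. D2L: EDTA, NaCl, KCl, CaCl2, 2.5 nM [3H]-raclopride, 37°C. Incubation 1 h; nonspecific binding 10 µM 5-HT (haloperidol for D2L). Seven concentrations (10^-10–10^-4 M) in triplicate; filtration; Ki by Cheng-Prusoff; at least two experiments.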

For data set [10], the system named is Mus musculus. Briefly: Anxiolytic-like activity in Swiss albino mouse assessed as number of punished crossings at 5 mg/kg, ip administered 60 mins prior to test and measured post 3 secs of electric shock by four-plate test (reference value: 3.8 to 4 /min). Format: functional.
Data set [11] has as its system Mus musculus. Briefly: Antidepressant like activity in Swiss albino mouse assessed as decrease in immobility time at 10 mg/kg, ip administered 60 mins prior to test and measured last 4 mins of 6 mins test by forced swimming test relative to control. The class given is functional. More on the design: scale not given: the % may be the effect or the level left.
Data set [12] deals with Mus musculus. The data set is described as follows: Effect on spontaneous locomotor activity in Swiss albino mouse at 10 mg/kg, ip administered 60 mins prior to test and measured for 3 to 6 mins. The class given is ADME, organism-based. The settings on record: in vivo. Summed up:
as §1

Sequence of Beta-1 adrenergic receptor (P18090 whole entry): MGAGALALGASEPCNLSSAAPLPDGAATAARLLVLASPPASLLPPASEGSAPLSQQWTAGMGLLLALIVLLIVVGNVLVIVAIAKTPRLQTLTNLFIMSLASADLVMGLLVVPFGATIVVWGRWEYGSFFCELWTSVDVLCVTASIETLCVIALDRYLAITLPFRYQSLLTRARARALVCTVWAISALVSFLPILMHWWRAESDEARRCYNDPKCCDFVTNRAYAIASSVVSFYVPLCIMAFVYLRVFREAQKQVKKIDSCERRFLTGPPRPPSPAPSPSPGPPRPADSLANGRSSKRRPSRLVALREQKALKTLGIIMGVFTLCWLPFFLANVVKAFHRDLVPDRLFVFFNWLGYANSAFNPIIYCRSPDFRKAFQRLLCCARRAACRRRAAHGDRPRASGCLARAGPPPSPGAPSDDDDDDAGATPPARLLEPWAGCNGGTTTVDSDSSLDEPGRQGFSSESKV

`CC1(c2ccc(Br)cc2)NC(=O)N(CC(O)CN2CCN(c3ccccc3C#N)CC2)C1=O.Cl` (racemic): the Ki is 0.2 µM in data set [1] and over 10 µM in [2]. The Time was 156.33 s in the data set with Mus musculus [3], 136.63 s in the data set on Mus musculus [4] and 55.33 s in the data set on Mus musculus [5]. In addition, the Activity in the data set on Mus musculus [6] was 3.9 min⁻¹; in the data set with Mus musculus [7], 3.7 min⁻¹; in the data set on Mus musculus [8], 4.3 min⁻¹; with Mus musculus [9], “Non-Toxic”.
With `CC1(c2ccc(Cl)cc2)NC(=O)N(CC(O)CN2CCN(c3ccccc3C#N)CC2)C1=O.Cl` (racemic), the Ki in data set [1] is 0.25 µM; in [2] it was over 10 µM. Further, in the data set listed under Homo sapiens, the Ratio Ki lay in the range of 140 to 190.
On to `COc1ccccc1N1CCN(CC(O)CN2C(=O)NC(C)(c3ccc(Br)cc3)C2=O)CC1.Cl` (racemic), for which the Ki in data set [1] is 0.167 µM; in data set [2], over 10 µM. Besides, the Time in the data set with Mus musculus [3] was found to be 184.22 s; with Mus musculus [4] it was 179.44 s; in the data set on Mus musculus [5] it was 91.13 s. For the same compound, the Activity with Mus musculus [10] is 3.1 min⁻¹; in the data set with Mus musculus [6], 3.1 min⁻¹; with Mus musculus [7], 2.2 min⁻¹; with Mus musculus [11] it was 50%; in the data set on Mus musculus [12] it was “Non-Toxic”.
